This is an account of results in ChEMBL document CHEMBL1148990, “Effect of benzylic oxygen on the antioxidant activity of phenolic lignans” (J Nat Prod, 2005).

Assay [1] can be described thus: Antioxidant activity assessed as AAPH radical scavenging activity after 3 hrs. Type of assay: functional. Summed up:
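Ethyl linoleate (50 mM) oxidized with AAPH (10 mM) in 0.3 M Tween 20/0.05 M phosphate buffer (pH 7.4) micelles; test sample 0.10 mM final (from DMSO stock). Incubation 37 °C, dark, with shaking, 3 h. Aliquot quenched into methanolic trolox; ethyl linoleate hydroperoxide quantified by reverse-phase HPLC at 234 nm from a peak-area calibration equation.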

Assay [2] relates to Radical scavenging activity. The assay can be described thus: Antioxidant activity assessed as DPPH radical scavenging activity. Type of assay: functional. Summed up: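 Test sample at 20 µM final mixed with DPPH (0.1 mM); stood 0.5 h at 25 °C, then absorbance read at 517 nm. Activity expressed as decrease of absorbance: DPPH blank minus (DPPH + sample) plus sample-only absorbance.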

Molecules are shown by their SMILES. Activity calls are given as the source filed them. No cut-off for these calls is given here.

With `COc1cc(C[C@H]2COC(=O)[C@@H]2Cc2ccc(O)c(OC)c2)ccc1O`, the result in assay [1] and in assay [2] was Active.

Consider `COc1cc(C[C@H]2COC[C@@H]2[C@@H](O)c2ccc(O)c(OC)c2)ccc1O`, for which the result in assay [1] and in assay [2] was Active.

For `COc1cc(C[C@H]2COC[C@@H]2C(=O)c2ccc(O)c(OC)c2)ccc1O`, the outcome in assay [1] and in assay [2] was Active.

Turning to `COc1cc(C[C@H]2COC[C@@H]2[C@H](O)c2ccc(O)c(OC)c2)ccc1O`, the result in assay [1] and in assay [2] was Active.

In the case of `COc1cc([C@@H]2c3cc(O)c(OC)cc3C[C@H]3COC[C@H]32)ccc1O`, the outcome in assay [1] and in assay [2] was Active.

`COc1cc(C(O)[C@H]2COC[C@@H]2[C@@H](O)c2ccc(O)c(OC)c2)ccc1O` (single isomer, unassigned): the outcome in assay [1] and in assay [2] was Active.

Take `COc1cc(C[C@H]2COC[C@@H]2Cc2ccc(O)c(OC)c2)ccc1O`: the result in assay [1] and in assay [2] was Active.

With `COc1cc([C@@H](O)[C@H]2COC[C@@H]2[C@H](O)c2ccc(O)c(OC)c2)ccc1O`, the result in assay [1] and in assay [2] was Active.
